Source: PubChem BioAssay (several laboratories)
ROMK mod: modulates human ROMK potassium channel activity; 130,000 tested, 2% active; P48048; Tet-inducible ROMK, thallium flux fluorescence; actives lie on both sides; B-score at 10 µM;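 active = signal ratio slope over the read window, or its plate-corrected B-score, at least 3 SD from the plate mean, either direction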;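 note: B-score of the F/F0 ratio slope over 7 to 12 s after thallium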
Diaph act CS: activates diaphorase or chemically reduces, flagging diaphorase assay artifacts; Diaphorase/resazurin coupled assay, resorufin fluorescence, 16 min; hits give high values; 1 = vehicle wells, 0 = NADH-free wells; activation factor at 20 µM; 190,000 tested, 0.005% active; AID 1229;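 active = diaphorase activity raised at least twofold by the compound at 20 µM; inactive = activation factor below 2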
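Material: Clostridium kluyveri diaphorase, purified enzyme; Quantity: enzyme 0.07 U/mL final; Medium: HEPES pH 7.4 buffer with MgCl2 and Tween 20; Dosing: single compound dose of 20 µM, 1% DMSO final; Schedule: 16 min reaction at room temperature; Measured by: red resorufin fluorescence at 544/590 nm excitation/emission.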
PMI act: activators of human phosphomannose isomerase | activation factor at 20 µM | P34949 | purified human PMI, coupled resazurin fluorescence, 20 min; hits give high values; 1 = vehicle control, 0 substrate-free wells | AID 1214 | 190,000 tested, 0.005% active;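 active = activation factor of 2 or more at 20 µM, relative to plate controls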
Target sequence (P34949 whole entry, looked up): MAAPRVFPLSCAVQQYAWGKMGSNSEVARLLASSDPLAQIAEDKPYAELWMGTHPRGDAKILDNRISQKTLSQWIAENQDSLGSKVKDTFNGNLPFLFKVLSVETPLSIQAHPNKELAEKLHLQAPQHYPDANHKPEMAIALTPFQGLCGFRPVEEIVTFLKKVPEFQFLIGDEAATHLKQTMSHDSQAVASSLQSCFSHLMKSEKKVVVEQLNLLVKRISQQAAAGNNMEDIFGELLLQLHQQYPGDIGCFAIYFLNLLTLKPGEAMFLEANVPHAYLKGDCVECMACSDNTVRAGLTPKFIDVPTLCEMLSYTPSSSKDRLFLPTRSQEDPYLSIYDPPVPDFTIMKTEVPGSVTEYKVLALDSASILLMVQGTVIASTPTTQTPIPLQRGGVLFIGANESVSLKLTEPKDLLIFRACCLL
Diaph inh CS: counter-screen for diaphorase-based assays: diaphorase inhibitors and chemical oxidizers; diaphorase resazurin-to-resorufin fluorescence, NADH, 16 min; bacterial (C. kluyveri) enzyme, not human; inhibition, % at 20 µM; 190,000 tested, 0.69% active;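 active = primary screen inhibition at 20 µM above a set limit, cut at about 50% in these data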
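material = Clostridium kluyveri diaphorase enzyme | amount = 0.14 U/mL diaphorase, enzyme working solution | schedule = incubation 16 min, room temperature | detection = fluorescence of resorufin formed from resazurin, Ex 544/Em 590 nm | benchmarks = positive control minus NADH, DMSO neutral control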
PMI act satM6P: PMI (human) activation, high substrate. P34949. coupled PMI enzyme assay, resazurin fluorescence, 20 min; hits give high values; 1 = untreated enzyme, 0 = substrate-free blank. activation factor at 20 µM. 190,000 tested, 0.34% active;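 active = activation factor of 2 or more at 20 µM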
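Test system: Human PMI in coupled enzyme assay | Input: 15 ng/mL PMI | Medium: HEPES-buffered pH 7.4 with magnesium and detergent | Compound: One concentration, 20 µM, in 1% DMSO | Incubation: Enzyme reaction with compound 20 min at room temperature | Detection: Diaphorase-driven resazurin-to-resorufin fluorescence, excitation 544, emission 590 nm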
G6PDH CS: inhibits Leuconostoc G6PDH, flagging false hits in G6PDH-based assays; Purified L. mesenteroides G6PDH, diaphorase/resazurin coupled fluorescence, 45 min; AID 1020; 200,000 tested, 0.12% active; inhibition, % at 5 µM; in the data active = inhibition above about 50%
Each line names hits and unclear results; the compound was inactive in the other large screens. Hits are enriched below; roughly 2.2% of the tested compounds scored in any of these assays.

CCOCCCNC(=S)NCCCNc1nc2c(C)c(C)ccc2cc1C#N	PMI act satM6P 2.1
COc1ccc2[nH]c(=O)c(CN(C(C)=O)C3CCCCC3)cc2c1	none
COc1ccccc1/C=C/C(=O)NCc1ccccn1	none
Cc1cc(-c2n[nH]c(=S)n2/N=C/C=C/c2ccccc2)n[nH]1	Diaph inh CS 50 (no result: ROMK mod)
CCOCCCNC(=S)N1CCCN(c2nc3cc(C)ccc3cc2C#N)CC1	PMI act satM6P 2.3
COc1ccc(OCC2CCCN(Cc3nc(CC4CC4)no3)C2)cc1 (centres undefined)	none
CC(=O)Oc1ccc(/C=N/NC(=O)CCSc2ccccc2)cc1	none (no result: ROMK mod)
COc1cccc(C2SCC(=O)N2c2ccc(Br)cc2)c1OC (centres undefined)	PMI act satM6P 2.2
CCCNC(=O)c1c(N)n(-c2ccc3c(c2)OCO3)c2nc3ccccc3nc12	none (no result: ROMK mod)
CCn1cc(CCC(=O)O)c(C)n1	PMI act satM6P 2.3
CC(C)c1ccc(S(=O)(=O)c2ccc(NN)cc2)cc1	PMI act satM6P 2.2
CCc1nnnn1-c1ccc([N+](=O)[O-])cc1C	none
CCOc1ccc2nc(NC(=O)CSc3nc(-c4ccccc4)c(C#N)c(=O)[nH]3)sc2c1	Diaph inh CS 59
O=C(CSCc1ccccc1Cl)NCCSc1ccccn1	none
CN1C(=O)C(Cl)(Cl)C(=O)c2ccccc21	Diaph inh CS 76
Cc1ccc(NCc2ccc(O)c3ncccc23)cc1C	Diaph inh CS 78 (no result: ROMK mod)
Cc1ccc(NC(=S)Nc2ccc3nc(-c4ccccn4)c(-c4ccccn4)nc3c2)cc1C	Diaph inh CS 75, G6PDH CS 60
CCN1CCN(C(=O)C2CCN(C(=O)c3cc4sccc4n3CC)CC2)CC1	none (no result: ROMK mod)
CC(C)CCN1CCC(N)=NC1=O	none
CCCCNC(=O)CSc1nc2ccc(C)cc2[nH]1	none
Nc1cc(-c2ccncc2)c[nH]c1=O	Diaph inh CS 66 (no result: ROMK mod)
COc1ccc2c(C)cc(C)nc2n1	none (no result: Diaph act CS, PMI act, Diaph inh CS, PMI act satM6P, G6PDH CS)
CC1=C(C)C(=O)N(c2ccccn2)C1=O	none
COC(=O)c1c(NC(=O)/C=C/C(=O)O)sc(C)c1-c1ccc(C(C)C)cc1	none
COC(=O)CN1C(c2ccccc2)=Nc2ccc(Cl)cc2C1c1ccccc1 (centres undefined)	ROMK mod -3.1
CCC1Oc2ccc(C)cc2N(CC(=O)NCCN2C(C)CCCC2C)C1=O (centres undefined)	none
O=[N+]([O-])c1cccc2c(N3CCCC3)ccnc12	none
O=C(CSc1n[nH]c(-c2ccccc2)n1)c1ccc(O)c(O)c1	Diaph inh CS 71 (no result: ROMK mod)
C=C1c2cc(C)ccc2NC(=O)N1c1ccccc1	PMI act satM6P 2.9
CCOC(=O)CCCNC(=O)CSc1nc2ccc(OCC)cc2[nH]1	Diaph inh CS 54
Cc1cccc2cc3c(N)c(C#N)sc3nc12	none (no result: ROMK mod)
Cc1cc(C)nc(/N=C(\N)Nc2ccc(OCc3ccccc3)cc2)n1	none
CCC(=O)c1ccc(N2CCN(C(=O)c3ccccc3)CC2)c(F)c1	none
C=CCNc1sc(C(=O)c2ccccc2)c(N)c1C#N	none (no result: ROMK mod)
CC1CCC2(CC1)NC(=S)N(c1ccccc1)N2 (centres undefined)	PMI act satM6P 2.2
CCCCn1c(C)cc2cc(O)ccc21	G6PDH CS 57
CCOC(=O)C1(CCCc2ccccc2)CCN(Cc2ccn[nH]2)CC1	none
O=C(NNC(=O)C1CCN(c2ncccn2)CC1)c1ccc(Cl)cc1	none
CCCOc1ccccc1C1CC(=O)NC2=C1C(=O)CCC2 (centres undefined)	none (no result: ROMK mod)
CCOC(=O)C1CCN(C(=O)Nc2ccc3nc(-c4ccco4)c(-c4ccco4)nc3c2)CC1	Diaph inh CS 52 (no result: ROMK mod)
O=C(CCN1CCN(c2ccccc2F)CC1)c1ccc(Br)cc1	none (no result: ROMK mod)
Cc1cc(C)c2ccc(=S)[nH]c2n1	PMI act satM6P 2.5
COc1ccc(CN2C(=O)C(=O)N(CC(N)=O)C2=O)cc1	none
COc1ccc2[nH]c3c(=O)n(Cc4ccc(C(=O)N5CCCC5)cc4)c(=S)[nH]c3c2c1	none
O=C(CN1CC(=O)Oc2ccccc21)OCC(=O)c1ccc(Br)cc1	none (no result: Diaph act CS, PMI act, Diaph inh CS, PMI act satM6P, G6PDH CS)
COc1cc2c(C#N)c(N3CCc4ccccc4C3)nc(N)c2c(N)n1	Diaph inh CS 61 (no result: ROMK mod)
CCOCCCNC(=O)/C(C#N)=C/c1cc(C)c(O)c(C)c1	none
CCc1ccc(NC(=O)Nc2cccc(OC)c2)cc1	none
CCCN1CCc2c(sc(NC(=S)NC(=O)c3ccccc3)c2C#N)C1	PMI act satM6P 2
CCOC(=O)C(C)On1c(-c2ccc(Cl)cc2)nc2ccc([N+](=O)[O-])cc21 (centres undefined)	PMI act satM6P 2
COc1cc(/C=C(\C#N)C(=O)NC2CCCCC2C)ccc1OS(=O)(=O)c1ccc(C)cc1 (centres undefined)	none (no result: ROMK mod)
CCn1ccnc1[C@@H]1C[C@H]2CN(Cc3ccccc3OC)C(=O)[C@]23CCCN13	none
CC(C)c1nc2sc3c(NCc4ccccc4)ncnc3c2c2c1COC(C)(C)C2	Diaph inh CS 58
CC(C)c1csc(CN2CCN(CCc3ccccc3)C(CCO)C2)n1 (centres undefined)	none
COc1ccc(NC(=O)COC(=O)Cc2c(F)cccc2Cl)cc1	none
O=C(CNC(=S)N(Cc1ccccc1)Cc1cccnc1)N1CCOCC1	none
Cc1ccc(NC(=S)N/N=C2\CCCCC2C)cc1 (centres undefined)	PMI act satM6P 2
Cc1ccc(/C=C2\CCC3=C2OC(N)=C(C#N)C3c2ccc(C)cc2)cc1 (centres undefined)	ROMK mod -4.9
COc1ccc(C2=NO[C@@H]3C(=O)N(c4c(C)cccc4C)C(=O)[C@H]23)cc1OC	none
CC(=O)C1=C(C)N(Cc2ccccc2)C(=O)N[C@@H]1c1cccc(C(F)(F)F)c1	none
CSc1nc(NCc2ccco2)c2sc3nc(C(C)C)c4c(c3c2n1)CC(C)(C)OC4	Diaph inh CS 86
COC(=O)C(CC(C)C)NC(=O)C(Cc1ccccc1)NC(=O)C1CCCN1C(=O)OC(C)(C)C (centres undefined)	none
O=[N+]([O-])c1ccccc1/C=C/C=N/n1c(-c2ccccc2)n[nH]c1=S	Diaph inh CS 68
COc1ccccc1NC(=O)CSc1ccc(-c2cccs2)nn1	Diaph inh CS 57
